Assay results reported in ChEMBL document CHEMBL2146423, “Photoresponsive 5'-cap for the reversible photoregulation of gene expression” (Bioorg Med Chem Lett, 2011).
Calls of active or inactive are those of the source. No cut-off for these calls is given here.

Experiments:
[1] = Thermal stability of the compound assessed as compound isomerization at 80 degC after 20 hrs; type: physicochemical
Method in brief: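 Cis and trans isomers held at 80 °C for 20 h and checked for thermal isomerization. Isomers were generated with a 300 W xenon lamp at 25 °C, 2 cm from the source: 410 nm (103 mW/cm2) or 310 nm (81 mW/cm2), 2 min each. Isomer content measured by HPLC peak area.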

Nucleic Acid [2] = assay: Binding affinity to Aequorea victoria GFP mRNA in insect cell extract assessed as mRNA translational efficiency at 4.8 mM irradiated with 410 nm monochromatic light for 2 mins measured after 10 hrs by fluorescence assay; type: nucleic-acid assay
Method in brief: (§1)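 Capped GFP mRNA made by in vitro T7 transcription (37 °C, 4 h; poly(A)30 template), DNase-digested and purified, then translated in insect cell extract. Before translation the mixture was irradiated at room temperature for 2 min at 410 nm (cis to trans) or 310 nm (trans to cis). GFP read by fluorescence.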

Nucleic Acid [3] = assay: Binding affinity to Aequorea victoria GFP mRNA in insect cell extract assessed as inhibition of mRNA translation at 4.8 mM irradiated with 310 nm monochromatic light for 2 mins measured after 10 hrs by fluorescence assay; type: nucleic-acid assay; method in brief: as §1
Nucleic Acid [4] = assay: Binding affinity to Aequorea victoria GFP mRNA in insect cell extract assessed as inhibition of mRNA translation at 4.8 mM irradiated with 410 nm monochromatic light for 2 mins measured after 10 hrs by fluorescence assay; type: nucleic-acid assay; method in brief: as §1
Nucleic Acid [5] = assay: Binding affinity to Aequorea victoria GFP mRNA in insect cell extract assessed as increase in mRNA translation at 4.8 mM irradiated with 310 nm monochromatic light for 2 mins measured up to 60 mins by time course fluorescence assay; type: nucleic-acid assay
Method in brief: (§2)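 GFP mRNA capped at the 5' end during in vitro T7 transcription (37 °C, 4 h; PCR template carrying a 30-base poly(A) tail), then DNase-treated and purified. Translated in insect cell extract. Sample irradiated 2 min at 310 nm at 0 and 130 min and 2 min at 410 nm at 60 min. GFP fluorescence (ex 480 nm, em 509 nm) recorded over time, with normal-capped mRNA run alongside.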

Nucleic Acid [6] = assay: Binding affinity to Aequorea victoria GFP mRNA in insect cell extract assessed as increase in mRNA translation at 4.8 mM irradiated with 310 nm monochromatic light for 2 mins measured after 130 mins by time course fluorescence assay; type: nucleic-acid assay; method in brief: as §2
Nucleic Acid [7] = assay: Binding affinity to Aequorea victoria GFP mRNA in insect cell extract assessed as mRNA translational efficiency at 4.8 mM irradiated with 410 nm monochromatic light for 2 mins measured after 10 hrs by fluorescence assay relative to normal-capped mRNA; type: nucleic-acid assay; method in brief: as §1

| Compound | Stability [1] | inhibition (Nucleic Acid [3]) | further results |
| --- | --- | --- | --- |
| CCN(CC)CC.CCN(CC)CC.C[n+]1c(/C=C\c2ccc3ccccc3c2)n([C@@H]2O[C@H](COP(=O)(O)OP(=O)(O)OP(=O)([O-])OC[C@H]3O[C@@H](n4cnc5c(=O)[nH]c(N)nc54)[C@H](O)[C@@H]3O)[C@@H](O)[C@H]2O)c2nc(N)[nH]c(=O)c21 | Stable |  | Activity (Nucleic Acid [2]): Active |
| CCN(CC)CC.CCN(CC)CC.C[n+]1c(/C=C/c2ccc3c(c2)Cc2ccccc2-3)n([C@@H]2O[C@H](COP(=O)([O-])OP(=O)(O)OP(=O)(O)OC[C@H]3O[C@@H](n4cnc5c(=O)[nH]c(N)nc54)[C@H](O)[C@@H]3O)[C@@H](O)[C@H]2O)c2nc(N)[nH]c(=O)c21 | Stable | Active |  |
| CCN(CC)CC.CCN(CC)CC.C[n+]1c(/C=C\c2ccc3c(c2)Cc2ccccc2-3)n([C@@H]2O[C@H](COP(=O)(O)OP(=O)(O)OP(=O)([O-])OC[C@H]3O[C@@H](n4cnc5c(=O)[nH]c(N)nc54)[C@H](O)[C@@H]3O)[C@@H](O)[C@H]2O)c2nc(N)[nH]c(=O)c21 | Stable |  | inhibition (Nucleic Acid [4]): Active |
| CCN(CC)CC.CCN(CC)CC.C[n+]1c(/C=C/c2ccccc2)n([C@@H]2O[C@H](COP(=O)([O-])OP(=O)(O)OP(=O)(O)OC[C@H]3O[C@@H](n4cnc5c(=O)[nH]c(N)nc54)[C@H](O)[C@@H]3O)[C@@H](O)[C@H]2O)c2nc(N)[nH]c(=O)c21 | Stable |  |  |
| CCN(CC)CC.CCN(CC)CC.C[n+]1c(/C=C/c2ccc3ccccc3c2)n([C@@H]2O[C@H](COP(=O)([O-])OP(=O)(O)OP(=O)(O)OC[C@H]3O[C@@H](n4cnc5c(=O)[nH]c(N)nc54)[C@H](O)[C@@H]3O)[C@@H](O)[C@H]2O)c2nc(N)[nH]c(=O)c21 | Stable | Active | Activity (Nucleic Acid [5]): inactive; Activity (Nucleic Acid [6]): inactive |
| CCN(CC)CC.CCN(CC)CC.C[n+]1c(/C=C\c2ccccc2)n([C@@H]2O[C@H](COP(=O)([O-])OP(=O)(O)OP(=O)(O)OC[C@H]3O[C@@H](n4cnc5c(=O)[nH]c(N)nc54)[C@H](O)[C@@H]3O)[C@@H](O)[C@H]2O)c2nc(N)[nH]c(=O)c21 | Stable |  | fold change (FC) (Nucleic Acid [7]): 2.2 |
